For 167 variants, yeast fitness results are on record in the RNAGym collection of RNA variant scans (doi:10.1126/science.aae0568).

Fewer inactive variants are shown than the library holds.

The chains are these.
B1: tRNA (parent)
chain: GUUCCGUUGGCGUAAUGGUAACGCGUCUCCCUCCUAAGGAGAAGACUGCGGGUUCGAGUCCCGUACGGAACG

In this data set the parent is B1. Kind of data set: yeast fitness relative to wild type (ratio to wild type); higher = fitter; tRNA-Arg(CCU), competitive growth, 37 C, YPD. The gist of the method:
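Genotype frequency changes were the basis for Darwinian fitness relative to wild type. The frequencies came from 100-nucleotide paired-end sequencing of gene amplicons from the start population and each end population of pooled yeast strains with tRNA-Arg(CCU) gene variants at the native locus. Competition ran in YPD at 37°C for 24 hours in six replicates, genotypes needed ≥ 100 starting reads, and estimates < 0.5 were set to 0.5.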
As to C4U G10C C30A G50A, the yeast fitness is at most 0.5.

As for C4U C24U C55U, the yeast fitness was at most 0.5.

For the variant C4U U8C A15C G63C, the yeast fitness was at most 0.5.

As to C4U C11G G56C, the yeast fitness is at most 0.5.

As for C4U G6C C33A A40C G41A U59A U64A C66G, the yeast fitness is at most 0.5.

C4U G10A C22G: the yeast fitness was found to be 0.642.

Turning to C4U G6C A21C C30G C46G, the yeast fitness stood at 0.524.

With C4U C30A A37U G44C U53A, the yeast fitness was at most 0.5.

C4U C11G C29U C62U G67C: the yeast fitness is at most 0.5.

On to C4U C5G G41A, for which the yeast fitness came out at 0.505.

C4U C22G C29G C31A A69C: the yeast fitness is at most 0.5.

Regarding C4U U7A A45U A57G, the yeast fitness was at most 0.5.

Regarding C4U C27G C31G, the yeast fitness was at most 0.5.

C4U G12A A20G C22U A57G: the yeast fitness was at most 0.5.

Consider C4U A57G G58C, for which the yeast fitness amounted to 0.736.

Turning to C4U C34U A40C G41A C62U A65U, the yeast fitness is at most 0.5.

Take C4U G9A C22A U26A G52C G67A: the yeast fitness is at most 0.5.

On to C4U C22G U28A A36U C55G C62U, for which the yeast fitness was at most 0.5.

C4U C22G U28A A36U A65U: the yeast fitness is at most 0.5.

In the case of C4U C27G C33U A57G, the yeast fitness is at most 0.5.

For C4U G44A U47C G56A, the yeast fitness was at most 0.5.

Turning to C4U G38C G50A A70G, the yeast fitness was at most 0.5.

For C4U G6C C30G, the yeast fitness was at most 0.5.

With C4U G41C, the yeast fitness was 0.819.

Regarding C4U C5U, the yeast fitness came to 1.01.

C4U C5A: the yeast fitness came out at 0.796.

For C4U U8A U13C A37G C46A, the yeast fitness is at most 0.5.

With C4U C29U C31U, the yeast fitness came to 0.538.

For C4U G12C C30G A36C, the yeast fitness was at most 0.5.

For the variant C4U G44A G58A, the yeast fitness stood at 0.974.

With C4U C22G U28A A36U C66U, the yeast fitness was at most 0.5.

Consider C4U C29A G52C C55A U59G, for which the yeast fitness came out at 0.554.

Turning to C4U C30A U59C A69C, the yeast fitness stood at 0.568.

For C4U G10C, the yeast fitness stood at 0.625.

Turning to C4U C11G G18A U26C G52C, the yeast fitness was at most 0.5.

In the case of C4U C27U, the yeast fitness turned out to be 1.02.

Regarding C4U C27A, the yeast fitness was 0.737.

As for C4U C27G, the yeast fitness is 0.656.

As for C4U C46U C49G U59C, the yeast fitness is at most 0.5.

For C4U C30A, the yeast fitness was determined as 0.917.

For C4U U8A U32G U35A C62U, the yeast fitness stood at 0.707.

Regarding C4U C34A A43U U47C C62G C66A, the yeast fitness was at most 0.5.

C4U G67C: the yeast fitness was 0.829.

Consider C4U U8A U16C A20U C29U A45C, for which the yeast fitness is at most 0.5.

As to C4U G52C, the yeast fitness came to 0.726.

Regarding C4U C11A G12A G48A A57C, the yeast fitness is at most 0.5.

With C4U G9C G18A U26G A45C, the yeast fitness was at most 0.5.

For C4U G44C A57U, the yeast fitness was found to be 0.595.

Turning to C4U U8C A36G G44C, the yeast fitness turned out to be 0.676.

With C4U C27U U35C C61G, the yeast fitness is at most 0.5.

In the case of C4U C11U G25C, the yeast fitness came out at 0.747.

Take C4U G9A G39A G44C: the yeast fitness is at most 0.5.

As to C4U C11U G44C, the yeast fitness came out at 0.702.

Turning to C4U C24A, the yeast fitness came out at 0.574.

On to C4U G10C G48C G63C G67A, for which the yeast fitness is at most 0.5.

Turning to C4U C34A C46U U47A, the yeast fitness was at most 0.5.

Regarding C4U C24U A36C, the yeast fitness was at most 0.5.

For C4U G12C A21C C29G A36G C46U G58A, the yeast fitness is at most 0.5.

As for C4U G12A A42U, the yeast fitness was at most 0.5.

For C4U C5G G18C C34U A69C, the yeast fitness is at most 0.5.

With C4U G39A A42G G67A, the yeast fitness is at most 0.5.

Turning to C4U C24G C30G C31U U35A A36U G44A G63C, the yeast fitness came out at 0.654.

As to C4U C5G C29G C31G A37C G63A, the yeast fitness was determined as 0.542.

As for C4U C11A G12A A42U C49U G51A, the yeast fitness was at most 0.5.

C4U G6A U8G C31U C49A G67A: the yeast fitness was at most 0.5.

Turning to C4U C55A A65U, the yeast fitness was at most 0.5.

For C4U C11A U28A C31U G51C G56A, the yeast fitness was at most 0.5.

C4U U7A G50C: the yeast fitness was at most 0.5.

In the case of C4U G68A, the yeast fitness worked out at 0.856.

Regarding C4U G68C, the yeast fitness came out at 0.963.

For C4U G68U, the yeast fitness came to 0.888.

C4U C11A G39A G51A G67C: the yeast fitness was at most 0.5.

With C4U C27A A43U G51C, the yeast fitness was at most 0.5.

For C4U U8A, the yeast fitness turned out to be 0.66.

As for C4U U8C, the yeast fitness is 0.942.

Regarding C4U C31U A37U G67A G68A, the yeast fitness was at most 0.5.

Take C4U C11G C34U G56A: the yeast fitness is at most 0.5.

Regarding C4U G25A C66U, the yeast fitness amounted to 0.75.

Take C4U G6A A15U A20C G25C U35A: the yeast fitness is at most 0.5.

Take C4U C5A C61U: the yeast fitness worked out at 0.719.

C4U C22U C33U A42C A57G: the yeast fitness was at most 0.5.

Take C4U C5G U28C C61A: the yeast fitness is at most 0.5.

In the case of C4U A69G, the yeast fitness turned out to be 0.901.

In the case of C4U C11U C22G, the yeast fitness came out at 0.629.

Consider C4U C24A A57U C60A G68C, for which the yeast fitness was at most 0.5.

For the variant C4U U7A C30G C34G A40C A57U, the yeast fitness is at most 0.5.

On to C4U C11U G25C G41A, for which the yeast fitness was 0.706.

For C4U G63C, the yeast fitness was determined as 0.782.

In the case of C4U G63A, the yeast fitness turned out to be 0.894.

With C4U C27U A57C C61U, the yeast fitness is at most 0.5.

For the variant C4U C27U A45C G48A G56C, the yeast fitness worked out at 0.612.

Turning to C4U G48A U54G, the yeast fitness was at most 0.5.

C4U U7A A36U: the yeast fitness came to 0.567.

As to C4U U7A A36G, the yeast fitness was at most 0.5.

In the case of C4U C30U A57G G68A, the yeast fitness is 0.525.

As to C4U U7A A20G G23A U26G, the yeast fitness was at most 0.5.

On to C4U U7A C46G A65C, for which the yeast fitness is 0.535.

Take C4U C27G A45C: the yeast fitness amounted to 0.564.

For the variant C4U C11U C31G C46A G63C A65U, the yeast fitness was at most 0.5.

For the variant C4U C61U, the yeast fitness is 0.977.

Consider C4U C11A A37C A65C, for which the yeast fitness was at most 0.5.

As to C4U G38C C61U C66U, the yeast fitness is at most 0.5.

C4U C34G G52U: the yeast fitness was 0.62.

On to C4U C5U A14C G68A, for which the yeast fitness was at most 0.5.

For the variant C4U G12A A20G C22U G68C, the yeast fitness was at most 0.5.

Consider C4U G52A A70U, for which the yeast fitness came out at 0.604.

Turning to C4U G23C U47C C49A G68C, the yeast fitness is at most 0.5.

For the variant C4U U7G C11G C46G, the yeast fitness is at most 0.5.

Take C4U G18A A21C G48C: the yeast fitness is at most 0.5.

As for C4U G44C A69U A70G, the yeast fitness is at most 0.5.

Turning to C4U C24A C30G A65U C66A, the yeast fitness was at most 0.5.

As to C4U C34A G44C, the yeast fitness came to 0.636.

As for C4U G44U, the yeast fitness was found to be 0.757.

Take C4U C24U A43G C60U C61G: the yeast fitness was at most 0.5.

As for C4U G6C U7A, the yeast fitness was at most 0.5.

For the variant C4U C31G U47C G48C, the yeast fitness was at most 0.5.

Turning to C4U G23A A40C U54A U59A, the yeast fitness was at most 0.5.

For C4U C5G C34U U54A, the yeast fitness was at most 0.5.

In the case of C4U G39A A42G G63A G67A, the yeast fitness is at most 0.5.

For C4U C22G U59C, the yeast fitness was 0.712.

As for C4U G9C C33G U54C, the yeast fitness is at most 0.5.

With C4U C29U G63A, the yeast fitness stood at 0.517.

Take C4U C22U C62U: the yeast fitness stood at 0.62.

On to C4U G12C C60G A70C, for which the yeast fitness was at most 0.5.

For C4U G50A, the yeast fitness was found to be 0.965.

As to C4U C31U C55G U59A, the yeast fitness amounted to 0.546.

On to C4U C11G C29U U59G, for which the yeast fitness is at most 0.5.

Take C4U G38A U47C: the yeast fitness turned out to be 0.501.

As to C4U C11A A14C U28A C31U A37U G39A A42G, the yeast fitness is 0.645.

Consider C4U G10C G23A U26C U32C A43G U53A, for which the yeast fitness was at most 0.5.

C4U C55U A65G: the yeast fitness turned out to be 0.554.

In the case of C4U G18A C22U A40C, the yeast fitness was at most 0.5.

In the case of C4U C24G U26A U28G C66A, the yeast fitness was at most 0.5.

For C4U G12C U54G, the yeast fitness was at most 0.5.

Turning to C4U C46A G67C, the yeast fitness is at most 0.5.

As to C4U G44A C61G, the yeast fitness was at most 0.5.

C4U C31U C61G: the yeast fitness turned out to be 0.58.

Consider C4U C24G C61U, for which the yeast fitness came out at 0.555.

Take C4U G18C G50A: the yeast fitness was at most 0.5.

In the case of C4U C11A C46U U59C, the yeast fitness was at most 0.5.

In the case of C4U C30A C66U, the yeast fitness worked out at 0.82.

In the case of C4U C55U C66A, the yeast fitness was at most 0.5.

Turning to C4U C55U, the yeast fitness came to 0.694.

For C4U G12A C60A, the yeast fitness was at most 0.5.

With C4U C30A G50C G56A C62U G67U, the yeast fitness was at most 0.5.

As to C4U C11U C30G, the yeast fitness is at most 0.5.

Consider C4U C5G G12A A14U U54A A57U, for which the yeast fitness is at most 0.5.

Turning to C4U G9A C34U A36G C55G A57U G67A, the yeast fitness is at most 0.5.

Take C4U G23C A36C C55G A57U G67A: the yeast fitness is at most 0.5.

With C4U U7C A15C U16G A70G, the yeast fitness is at most 0.5.

As to C4U C5G C29U U32A C33U, the yeast fitness was at most 0.5.

As for C4U C31U A40U A69U, the yeast fitness came out at 0.625.

On to C4U G6A A14C A65U, for which the yeast fitness is at most 0.5.

For the variant C4U G23A G56C A57G G68A, the yeast fitness is at most 0.5.

With C4U C22G C27U G50A G63A, the yeast fitness was at most 0.5.

Turning to C4U G48A G50A, the yeast fitness came to 0.961.

As for C4U G23C, the yeast fitness turned out to be 0.716.

For C4U U8A U13C C46A C61U, the yeast fitness is at most 0.5.

Regarding C4U C22G C33A A36C A43G C55G, the yeast fitness was found to be 0.742.

Take C4U G48C C66U: the yeast fitness was 0.729.

For the variant C4U G38A, the yeast fitness worked out at 0.919.

As for C4U G38C, the yeast fitness amounted to 0.825.

In the case of C4U C30A A45G C55G A65G, the yeast fitness was determined as 0.636.

On to C4U G9C G18A A21G C24U A37C, for which the yeast fitness came out at 0.694.

Regarding C4U U7A A36U A70G, the yeast fitness was at most 0.5.

On to C4U G25C C34U A65U, for which the yeast fitness is at most 0.5.

On to C4U C33A U54C, for which the yeast fitness was at most 0.5.
